Data published in ChEMBL document CHEMBL4000155, “Synthesis and Antileukemic Activities of Piperlongumine and HDAC Inhibitor Hybrids against Acute Myeloid Leukemia Cells” (J Med Chem, 2016).
Activity calls are given as the source filed them. No cut-off for these calls is given here.

What was measured:
MOLM-13 [1] = test: Induction of apoptosis in human MOLM13 cells harboring wild type p53/FLT3-ITD mutant at 2 uM after 24 hrs in presence of SAHA by annexin V-FITC/PI staining based flow cytometry; type: functional
In short: (§1)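 Cells treated 24 h, single agents or SAHA+PL at 1:1 (each drug at the stated concentration). Annexin V-FITC/PI kit staining, then flow cytometry, reported as % Annexin V+ cells. Three independent experiments in triplicate, with data from one representative experiment. DMSO <0.1% vehicle control.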

U-937 [2] = test: Induction of apoptosis in p53 null human U937 cells assessed as PARP-1 cleavage at 2 uM after 24 hrs in presence of SAHA by Western blot analysis; type: functional, cell-based
In short: (§2)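 U937 cells exposed for 24 h. Lysates with protease/phosphatase inhibitors were separated by SDS-PAGE, transferred to PVDF and probed for PARP and cleaved caspase-3, with β-actin as loading control.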

U-937 [3] = test: Effect on SAHA-induced apoptosis in p53 null human U937 cells assessed as decrease in XIAP expression level by measuring ratio of XIAP to beta-actin level at 2 uM after 24 hrs by Western blot analysis relative to control; type: functional
In short: (§3)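 U937 cells treated 24 h, alone or PL+SAHA. Whole-cell lysates (protease/phosphatase inhibitors) immunoblotted for γH2AX, CHK1, RAD51, Bim and XIAP. Band densitometry normalised to β-actin, then expressed as fold change relative to the untreated control.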

MOLM-13 [4] = test: Induction of cell death in human MOLM13 cells harboring wild type p53/FLT3-ITD mutant assessed as combination index at 1 to 4 uM after 24 hrs in presence of SAHA by annexin V-FITC/PI staining based flow cytometry; type: functional
In short: (§4)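 Cells given SAHA and PL alone or together at 1:1 ratio for 24 h, then Annexin V-FITC/PI staining and flow cytometry. Combination index computed from the % Annexin V+ data; CI < 1 synergistic, = 1 additive, > 1 antagonistic. Triplicates, three independent experiments.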

U-937 [5] = test: Induction of cell death in p53 null human U937 cells assessed as combination index at 2 to 4 uM after 24 hrs in presence of SAHA by annexin V-FITC/PI staining based flow cytometry; type: functional; in short: as §4
MOLM-13 [6] = test: Antiproliferative activity against human MOLM13 cells harboring wild type p53/FLT3-ITD mutant after 72 hrs in presence of SAHA by MTT assay; type: functional, cell-based; settings: MOLM-13, 72 h
In short: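 AML cell lines grown in RPMI 1640 with 10% FBS (20% for MOLM-13), 2 mM L-glutamine and penicillin/streptomycin at 37 °C, 5% CO2. Ara-C-resistant HL-60 and CMK sublines came from stepwise cytarabine selection and were kept in 600 nM or 300 nM cytarabine respectively. Cells were treated 72 h. MTT 0.05 mg/mL, 3 h at 37 °C, DMSO solubilization, absorbance at 570 nm. IC50 given ± SEM.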

U-937 [7] = test: Induction of apoptosis in p53 null human U937 cells at 1 uM after 24 hrs in presence of SAHA by annexin V-FITC/PI staining based flow cytometry; type: functional; in short: as §1
U-937 [8] = test: Induction of apoptosis in p53 null human U937 cells at 2 uM after 24 hrs in presence of SAHA by annexin V-FITC/PI staining based flow cytometry; type: functional
In short: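 Human U937 AML cells (p53 null) in RPMI 1640 with 10% FBS, 2 mM L-glutamine, penicillin/streptomycin, 37 °C, 5% CO2. Exposed 24 h to compound alone or with SAHA; vehicle DMSO < 0.1% v/v. Annexin V-FITC/PI staining and flow cytometry, reported as % Annexin V+ cells. Three independent experiments in triplicate; one representative shown. EC50 taken as concentration giving 50% Annexin V+ cells versus vehicle.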

U-937 [9] = test: Induction of DNA damage in p53 null human U937 cells assessed as decrease in Rad51 expression level by measuring ratio of Rad51 to beta-actin level at 2 uM after 24 hrs by Western blot analysis relative to control; type: functional; in short: as §3
MOLM-13 [10] = test: Induction of cell death in human MOLM13 cells harboring wild type p53/FLT3-ITD mutant after 24 hrs by annexin V-FITC/PI staining based flow cytometry; type: functional
In short: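 MOLM-13 (p53 wt, FLT3-ITD) kept in RPMI 1640 with 20% FBS, 2 mM L-glutamine, penicillin/streptomycin, 37 °C, 5% CO2. Treated 24 h; vehicle DMSO < 0.1% v/v. Annexin V-FITC/PI flow cytometry, % Annexin V+ cells. Three independent experiments in triplicate; one representative shown. EC50 is the concentration giving 50% Annexin V+ cells relative to vehicle.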

U-937 [11] = test: Induction of apoptosis in p53 null human U937 cells assessed as PARP-1 cleavage after 24 hrs by Western blot analysis; type: functional, cell-based; in short: as §2

IC50 (MOLM-13 [6]) [nM] | Compound | Activity (MOLM-13 [1]) [%] | Activity (U-937 [2]) | Ratio (U-937 [3]) | CI (MOLM-13 [4]) | CI (U-937 [5]) | Activity (U-937 [7]) [%] | Activity (U-937 [8]) [%] | Ratio (U-937 [9]) | Activity (MOLM-13 [10]) | Activity (U-937 [11])
934 | COc1cc(/C=C/C(=O)N2CCC=CC2=O)cc(OC)c1OC [PIPLARTINE] | 53.6 | Active | 0.6 | <=1.1 | <0.9 | 6.2 | 62.5 | – | – | –
– | COc1cc(/C=C/C(=O)N2CCC=CC2=O)cc(OC)c1OCCCCCCC(=O)NO | – | – | – | – | – | – | – | 0.9 | Dose-dependent effect | Dose-dependent effect
